According to ChEMBL document CHEMBL4354848, “Molecular Design and Synthesis of Ivermectin Hybrids Targeting Hepatic and Erythrocytic Stages of Plasmodium Parasites” (J Med Chem, 2020):
The source made the active and inactive calls. The rule behind the calls is not given here.

Legend:
Anopheles stephensi = assay: Insecticidal activity against compound treated Balb/c mouse blood fed Anopheles stephensi assessed as effect on mosquito survival at 1 mg/kg, po administered via gavage 24 hrs prior to blood feed for 20 mins under dark condition and measured daily up to 14 days post blood feed; type: functional, organism-based
In short: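 Balb/c mice (6-8 weeks) received a single oral dose of 1 mg/kg as a suspension in sunflower oil. Controls got DMSO in sunflower oil. At 24 h, ~30 mosquitoes per mouse fed for ~20 min in the dark. Blood ingestion was confirmed visually, and survival was scored daily up to 14 days.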

Huh-7 = assay: Cytotoxicity against human HuH7 cells infected with luciferase expressing Plasmodium berghei sporozoites assessed as reduction in cell viability preincubated for 1 hr followed by parasite infection and measured after 48 hrs by alamar blue assay; type: cell-based; conditions: huh-7, 46 h, in the assay text read “46 hrs” for “48 hrs”
In short: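 Huh7 cells were pre-treated for 1 h with serial dilutions from 10 mM DMSO stocks, then infected with luciferase-expressing P. berghei sporozoites and spun at 1800 xg for 5 min. Cultures were kept at 37 °C, 5% CO2. Viability was read by Alamar Blue added at 46 h post infection, following the manufacturer's instructions.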

Plasmodium falciparum [1] = assay: Potency index, ratio of ivermectin IC50 to test compound IC50 for antiplasmodial activity against chloroquine-sensitive ring-stage synchronized cultures of Plasmodium falciparum NF54; type: functional
Plasmodium berghei [2] = assay: Antiplasmodial activity against luciferase expressing Plasmodium berghei sporozoites infected in human HuH7 cells assessed as reduction in parasite load at 1 to 10 uM preincubated for 1 hr followed by parasite infection and measured after 46 hrs by bioluminescence assay; type: functional, organism-based
In short: (§1)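 Huh7 hepatoma cells seeded at 1x10^4/well, left overnight at 37 °C, 5% CO2. Serial dilutions from 10 mM DMSO stocks in medium with gentamicin and amphotericin B added 1 h before 1x10^4 firefly luciferase-expressing P. berghei sporozoites from An. stephensi salivary glands. Spin 1800 xg for 5 min, then culture. Parasite load read by bioluminescence. DMSO and atovaquone as controls. IC50 from nonlinear regression of normalized curves.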

Plasmodium falciparum [3] = assay: Antiplasmodial activity against chloroquine-sensitive ring-stage synchronized cultures of Plasmodium falciparum NF54 incubated for 48 hrs by SYBR green I dye based flow cytometry; type: functional, organism-based
In short: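 Ring-stage synchronized PfNF54 cultures (2.5% hematocrit, ~1% parasitemia) exposed to compounds or DMSO vehicle for 48 h at 37 °C under 5% CO2/5% O2. Stocks in DMSO diluted in RPMI 1640-based medium with Albumax, HEPES, hypoxanthine. ~800 000 cells stained with SYBR green I for 20 min in the dark; ~100,000 events counted by flow cytometry. Triplicates, at least three experiments.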

Plasmodium berghei [4] = assay: Antiplasmodial activity against luciferase expressing Plasmodium berghei sporozoites infected in human HuH7 cells assessed as reduction in parasite load preincubated for 1 hr followed by parasite infection and measured after 46 hrs by bioluminescence assay; type: functional, organism-based; in short: as §1
Plasmodium berghei [5] = assay: Potency index, ratio of ivermectin IC50 to test compound IC50 for antiplasmodial activity against luciferase expressing Plasmodium berghei sporozoites infected in human HuH7 cells; type: functional
[6] = Plasmodium falciparum, NF54, 48 h, read-out: IC50

| Compound | Activity (Anopheles stephensi) | Activity (Huh-7) | Ratio IC50 (Plasmodium falciparum [1]) | Activity (Plasmodium berghei [2]) | IC50 (Plasmodium falciparum [3]; [6]) | IC50 (Plasmodium berghei [4]; Plasmodium berghei, Huh-7) | Ratio IC50 (Plasmodium berghei [5]) | IC50 (Plasmodium falciparum [3]; read-out: IC50) | IC50 (Plasmodium berghei [4]) | IC50 (Plasmodium falciparum [3]) |
| --- | --- | --- | --- | --- | --- | --- | --- | --- | --- | --- |
| CCOC(=O)c1c(C)nc(OCc2cn(CC(=O)O[C@@H]3/C(C)=C/C[C@@H]4C[C@@H](C[C@]5(CC[C@H](C)[C@@H]([C@@H](C)CC)O5)O4)OC(=O)[C@@H]4C=C(C)[C@@H](O)[C@H]5OC/C(=C\C=C\[C@@H]3C)[C@]54O)nn2)nc1-c1cc(OC)c(OC)cc1[N+](=O)[O-] | inactive | Non-Toxic | 5 | Active | 0.0502 µM | 0.503 µM | 3 |  |  |  |
| CC[C@H](C)[C@H]1O[C@]2(CC[C@@H]1C)C[C@@H]1C[C@@H](C/C=C(\C)[C@@H](OC(=O)Cn3cc(COc4nc(C)c(C(=O)OC(C)C)c(-c5cccc([N+](=O)[O-])c5)n4)nn3)[C@@H](C)/C=C/C=C3\CO[C@@H]4[C@H](O[Si](C)(C)C(C)(C)C)C(C)=C[C@@H](C(=O)O1)[C@]34O)O2 |  | Non-Toxic |  | inactive |  |  |  |  |  |  |
| CC[C@H](C)[C@H]1O[C@]2(CC[C@@H]1C)C[C@@H]1C[C@@H](C/C=C(\C)[C@@H](OC(=O)Cn3cc(COc4nc(C)c(C(=O)OC(C)C)c(-c5cccc([N+](=O)[O-])c5)n4)nn3)[C@@H](C)/C=C/C=C3\CO[C@@H]4[C@H](O)C(C)=C[C@@H](C(=O)O1)[C@]34O)O2 |  | Non-Toxic | 3 | Active | 0.161 µM | 0.911 µM |  |  |  |  |
| O=C1C(O)=C([C@H]2CC[C@H](c3ccc(Cl)cc3)CC2)C(=O)c2ccccc21 [ATOVAQUONE] |  |  |  |  |  | 0.0007 µM |  |  |  |  |
| IVERMECTIN [listing 1 of 2 here] |  |  |  |  |  |  |  | 0.52 µM | 1.64 µM |  |
| IVERMECTIN [listing 2 of 2 here] | Active |  |  |  |  |  |  |  |  |  |
| CCOC(=O)c1c(C)nc(OCc2cn(CC(=O)O[C@@H]3/C(C)=C/C[C@@H]4C[C@@H](C[C@]5(CC[C@H](C)[C@@H]([C@@H](C)CC)O5)O4)OC(=O)[C@@H]4C=C(C)[C@@H](O)[C@H]5OC/C(=C\C=C\[C@@H]3C)[C@]54O)nn2)nc1-c1ccccc1 |  | Non-Toxic | 11 | Active | 0.111 µM | 0.99 µM |  |  |  |  |
| CC[C@H](C)[C@H]1O[C@]2(CC[C@@H]1C)C[C@@H]1C[C@@H](C/C=C(\C)[C@@H](O)[C@@H](C)/C=C/C=C3\CO[C@@H]4[C@H](O)C(C)=C[C@@H](C(=O)O1)[C@]34O)O2 [IVM AGLYCONE] | inactive | Non-Toxic |  | Active |  | 4.56 µM |  |  |  | Not Active |
